Sampled rows, rich in hits. Any-hit rate of the full collection: about 1.6%.
PKD1 kinase inh – inhibitors of human PKD1 kinase, biochemical, fluorescence polarization; Serine/threonine-protein kinase D1 (Homo sapiens), Q15139; PKD1 kinase fluorescence polarization assay; inhibition, % (test concentration not listed); 200,000 tested, 0.056% active; AID 797, 2007
eIF4E 4G PPI – eIF4E–eIF4G protein interaction inhibitors, primary screen, biochemical, uHTS, TR-FRET, eIF4GI fragment | Eukaryotic translation initiation factor 4E (Mus musculus) + Eukaryotic translation … | TR-FRET eIF4E-eIF4GI(517-606) binding, 2 h | inhibition, % at 21.7 µM | 220,000 tested, 0.37% active | AID 782, 2007;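 active means inhibition above about 30%, limit read from the data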;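 further: 0% = full FRET control wells and 100% = background wells lacking eIF4GI fragment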
EBV gp42 block – Epstein-Barr virus gp42 inhibitors, primary screen, biochemical, uHTS, fluorescence polarization; Glycoprotein 42 (Epstein-Barr virus (strain AG876)), Q1HVG2; AID 1085, 2008; inhibition, % (tested at 21.74 µM); 220,000 tested, 0.42% active; Fluorescence polarization binding assay, mP read-out
RBBP9 inh – human RBBP9 inhibitors, primary screen, biochemical, fluorescence polarization, FP-Rh probe, HTS. recombinant RBBP9. inhibition, % at 7.94 µM. 220,000 tested, 0.2% active. Serine hydrolase RBBP9 (Homo sapiens), O75884. AID 1515, 2009;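 active means inhibition above the campaign mean of all tested compounds plus 3 SD, cut at about 14% in these data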;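 further: plate controls were DMSO wells with RBBP9 for no effect and wells lacking RBBP9 protein for full effect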
Target sequence (O75884 whole entry, looked up): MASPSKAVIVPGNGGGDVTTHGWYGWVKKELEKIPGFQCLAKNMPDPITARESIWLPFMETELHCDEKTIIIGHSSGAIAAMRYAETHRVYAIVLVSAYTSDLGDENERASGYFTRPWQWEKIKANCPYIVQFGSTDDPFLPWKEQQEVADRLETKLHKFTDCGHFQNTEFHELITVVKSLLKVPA
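System: RBBP9 protein / Quantity: 2.5 µM RBBP9 dispensing solution, before mixing / Also added: Serine-hydrolase probe FP-Rh, 375 nM pre-mixing / Dosing: 7.94 µM single dose, 0.794% DMSO / Timing: enzyme-compound preincubation 30 min, then probe labeling 45 min, 25 °C / Signal: FP readout at 525/598 nm / Controls: DMSO-treated enzyme wells and wells lacking RBBP9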
14-3-3 Bad PPI – inhibitors of 14-3-3 zeta/Bad binding, primary screen, biochemical, TR-FRET, bovine 14-3-3 zeta; TR-FRET 14-3-3zeta/Dy647-pBad peptide displacement, 1 h; inhibition, % at 21.7 µM; 220,000 tested, 0.71% active;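 active means inhibition above about 70%, limit read from the data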;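 further: 0% = full 14-3-3 plus peptide FRET controls and 100% = background without 14-3-3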
Target sequence (P63103 whole entry, looked up): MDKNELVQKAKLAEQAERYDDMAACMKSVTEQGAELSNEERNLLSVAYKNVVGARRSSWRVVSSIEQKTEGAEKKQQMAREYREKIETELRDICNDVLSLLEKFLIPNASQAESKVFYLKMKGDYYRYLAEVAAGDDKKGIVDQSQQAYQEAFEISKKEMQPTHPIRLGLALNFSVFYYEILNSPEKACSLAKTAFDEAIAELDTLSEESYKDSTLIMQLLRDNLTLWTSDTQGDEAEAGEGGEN
Starred values were filed as active, the others as inactive; nt = no result given; [ ] = remark or other dose. Unless noted, no stated cut-off is given here; in the data, active means inhibition above about 50%; inactive means the rest.

SMILES | PKD1 kinase inh | eIF4E 4G PPI | EBV gp42 block | RBBP9 inh | 14-3-3 Bad PPI
CCN(CC)c1ccc(/C=c2\sc3nnc(-c4ccccc4Cl)n3c2=O)cc1 | 1 | -34 | 193* | 4 | -6
CCN(CC)c1ccc(C(=O)OCC(=O)NC(C)(C)C)cc1 | nt | -8 | 42 | 1 | -5
COc1ccc(NC(C)C(=O)Nc2ccc(C#N)cc2)cc1Cl (stereo unspecified) | 10 | 31* | 1 | -7 | -1
Cc1nn(-c2ccccc2)c(Cl)c1/C=N/NC(=O)c1ccncc1 | nt | 2 | -2 | -11 | -7
CCCCCn1c(N)c(-c2nc3ccccc3o2)c2c([N+](=O)[O-])nn(C)c(=O)c21 | -7 | 22 | 69* | 3 | 77*[fluorescence artefact?]
O=C1C(Cl)=C(Nc2ccccc2O)C(=O)N1CCc1ccccc1 | -8 | 28 | -20 | 2 | -23
CCCC(c1nnnn1Cc1ccc(OC)cc1)N1CCC(C(N)=O)CC1 (stereo unspecified) | -4 | 1 | -9 | -1 | 75*
Cc1ccc(Nc2nc(Oc3ccc(=O)[nH]n3)nc(N(C)C)n2)cc1 | 2 | 74* | -2 | 9 | 25
CN(C)S(=O)(=O)c1cccc(C(=O)N=C2N=C3C=CC(Cl)=CN3Cc3ccccc32)c1 | nt | -7 | -30 | -7 | -4
c1csc(CN2CCOCC2)c1 | -2 | 2 | 13 | -1 | 83*
COCCCN=Cc1c(-c2ccccc2)[nH]n(-c2nc3ccccc3s2)c1=O | nt | 2 | -4 | -10 | -1
C/C=N\NC(=O)COc1cc(C)ccc1C | -2 | 0 | -3 | -8 | -11
CCc1ccc(C(=O)CSc2ncn[nH]2)cc1 | 9 | 32* | -8 | -8 | -3
COc1cc(/C=N/Nc2nnc3c(n2)[nH]c2ccccc23)ccc1O | -9 | 9 | -17 | -1 | 83*[fluorescence artefact?]
O=C(Nc1ccccc1C(=O)N1CCCC1)C1COc2ccccc2O1 (stereo unspecified) | 66* | -3 | -7 | -3 | 0
COc1ccc(/C=C2/NC(=O)N(CC(=O)Nc3cccc(C)c3)C2=O)cc1O | -10 | 0 | 0 | 0 | 3
Cc1ccc(C23CC4CC(CC(CN)(C4)C2)C3)cc1 | 4 | 86* | 5 | -5 | -4
CN1CCN(C(=O)CCNC(=O)Cn2ccc3ccccc3c2=O)CC1 | 4 | 2 | 6 | -7 | -7
CCc1cc[n+](-c2nc3ccccc3nc2[N-]S(=O)(=O)c2ccc(Br)s2)cc1 | 4 | -1 | 58* | -5 | 7
CN(C)S(=O)(=O)c1ccc(Cl)c(NC(=O)CN2C(=O)NC(C)(C3CC3)C2=O)c1 (stereo unspecified) | nt | -15 | -22 | -7 | -2
COc1ccc2c(c1)OC1=C(C(=O)CCC1)C2C1=C(O)CCCC1=O (stereo unspecified) | -11 | -1 | 2 | -1 | 73*
Nc1cc(-c2ccc(Cl)cc2)nn1-c1ccccc1 | 0 | 1 | 7 | -6 | -8
CCOc1ccccc1Nc1nc(-c2sc(NC(=O)c3cccc(Cl)c3)nc2C)cs1 | -14 | -16 | -31 | 3 | 71*
O=C(O)COn1c(-c2ccccc2)nc2ccc([N+](=O)[O-])cc21 | 1 | 21 | 73* | -7 | 53
C=C(C)CSc1nc2c(cc1C#N)CCC2 | 3 | -10 | -26 | 2 | 0
SMILES | PKD1 kinase inh | eIF4E 4G PPI | EBV gp42 block | RBBP9 inh | 14-3-3 Bad PPI
COC(=O)c1cc(C(=O)Nc2ccc(S(=O)(=O)NC(C)(C)C)cc2)cc([N+](=O)[O-])c1 | -4 | 0 | -14 | -7 | -16
NC(=NCc1ccc2c(c1)OCO2)NC(=O)c1ccccc1 | -3 | 68* | 3 | -3 | 77*
CC(=O)c1c(C(=O)O)c2ccccc2[nH]c1=O | nt | 92* | 2 | 2 | 5
O=C1C2C3C=CC(C3=C(c3ccccc3)c3ccccc3)C2C(=O)N1Cc1ccccc1 (stereo unspecified) | -2 | 2 | 63* | -5 | 16
N#Cc1cccc(N=c2ssnc2Cl)c1 | -6 | 54* | -24 | -4 | 50
CC(C)Cn1c(N)c(C(=O)NCCN2CCOCC2)c2nc3ccccc3nc21 | 4 | -2 | 1 | 3 | -10
CC(=O)OCCNc1cc(N2CCN(C)CC2)c2noc3c2c1C(=O)c1ccccc1-3 | 4 | -7 | 12 | -2 | -17
COc1cccc(NC(=O)Cn2cnc3sc(C)c(S(=O)(=O)N4CCCCC4)c3c2=O)c1 | -5 | 0 | -4 | -6 | 8
Cc1cccc(CSc2nnc3c(n2)[nH]c2ccccc23)c1 | nt | -6 | -10 | -3 | -2
CCc1ccc(Nc2nc(N)nc(CSc3nnnn3-c3ccccc3)n2)cc1 | 3 | -58 | 8 | -7 | 71*
O=C(Nc1sc2c(c1C(=O)O)CCC2)c1ccccc1 | -1 | 12 | -3 | 12 | 83*
CC(=O)Nc1ccc2sc(C)nc2c1 | nt | 64* | -13 | -6 | 3
Cc1ccc(S(=O)(=O)C(C#N)c2nc3ccccc3nc2N2CCCC2)cc1 (stereo unspecified) | -7 | -2 | 91* | -4 | 11
CC(=O)Oc1ccc(-c2csc(Nc3ccc(S(N)(=O)=O)cc3)n2)cc1 | 9 | -5 | 2 | -3 | 1
N=C1CCC(=N)c2c1c(O)c1ccccc1c2O | nt | 16 | 69* | 13 | 46
COC(=O)[C@H](C)NC(=O)NCc1ccccc1 | nt | -1 | 1 | 3 | -2
O=C(Nc1ccc2ncccc2c1)c1cc(Cl)ccc1Cl | -5 | 1 | -8 | 4 | 0
COC(=O)CN1CCN(C(c2ccccc2)c2ccccc2)CC1 | -2 | -3 | -19 | 1 | -1
CCCCOC(=O)n1c(=S)oc2cc(Cl)ccc21 | -6 | 14 | -9 | -11 | 17
O=c1[nH][nH]c2cc(=O)n(-c3ccc(Cl)cc3)nc12 | 12 | 0 | 6 | -6 | 92*
CCCCn1c(-c2sccc2C)n[nH]c1=S | 0 | 1 | -1 | -7 | -12
O=C(Nc1ccc2nc(-c3cccs3)[nH]c2c1)c1cccs1 | -2 | -8 | -16 | -2 | 1
Cc1ccc(-c2nc(NC(=O)c3cc(C(C)(C)C)nn3C)sc2C)cc1Cl | nt | 1 | -11 | 0 | 0
CCOc1c(Nc2ccccc2O)c(=O)c1=O | nt | -3 | -4 | -4 | -1
C=C(C(=O)c1ccccc1)C(C)C(=C)C(=O)c1ccccc1 | 3 | 4 | 8 | -2 | -13
Nc1nc2c(s1)COc1ccccc1-2 | 4 | -2 | -7 | -8 | -7

Screening results: PubChem, several laboratories
